Results reported in ChEMBL document CHEMBL2046322, “Discovery of 1,3-Diaminobenzenes as Selective Inhibitors of Platelet Activation at the PAR1 Receptor” (ACS Med Chem Lett, 2012).
Converted amounts (≈) assume the structure as drawn.

Assays:
[1] = target: T1, Proteinase-activated receptor 1 (Homo sapiens) (UniProt P25116); test: Inhibition of SFLLRN-NH2-stimulated PAR1-mediated platelet activation in […] assessed as surface expression of P-selectin at 10 uM after 20 mins by flow cytometry; assay type: cell-based
T1 sequence (whole entry): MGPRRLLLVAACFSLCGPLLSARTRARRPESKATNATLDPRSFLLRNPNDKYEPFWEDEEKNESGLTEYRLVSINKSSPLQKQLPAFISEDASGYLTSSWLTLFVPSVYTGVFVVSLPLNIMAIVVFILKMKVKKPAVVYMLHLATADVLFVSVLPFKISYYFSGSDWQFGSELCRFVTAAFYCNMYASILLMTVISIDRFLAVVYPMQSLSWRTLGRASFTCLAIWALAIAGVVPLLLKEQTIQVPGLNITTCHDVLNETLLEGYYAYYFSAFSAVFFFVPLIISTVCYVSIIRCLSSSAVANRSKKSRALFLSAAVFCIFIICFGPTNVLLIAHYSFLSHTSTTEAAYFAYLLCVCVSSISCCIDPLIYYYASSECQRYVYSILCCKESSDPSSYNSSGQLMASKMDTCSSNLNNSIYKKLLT

[2] = target: T2, Proteinase-activated receptor 1 (Homo sapiens, UniProt P25116); test: Inhibition of SFLLRN-NH2-stimulated PAR1-mediated platelet activation in […] assessed as surface expression of P-selectin after 20 mins by flow cytometry; parameters: species or system Plasma
T2 sequence (P25116 whole entry): T1 sequence (whole entry)

Plasma [3] = test: Metabolic stability in human plasma assessed as compound remaining at 5 uM after 5 hrs; assay type: ADME, cell-free
Summary of the method: (§1)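 Compound incubated in human or mouse plasma; stability reported as percent remaining after 5 h.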

Plasma [4] = test: Metabolic stability in mouse plasma assessed as compound remaining at 5 uM after 5 hrs; assay type: ADME, cell-free; summary of the method: as §1
Plasma [5] = test: Plasma protein binding in mouse; assay type: ADME, cell-free
Plasma [6] = test: Plasma protein binding in human; assay type: ADME, cell-free
[7] = target: T1, Proteinase-activated receptor 1 (Homo sapiens); test: Inhibition of SFLLRN-NH2-stimulated PAR1-mediated platelet activation in platelet-rich human plasma assessed as surface expression of P-selectin at 3 uM after 20 mins by flow cytometry; conditions: Platelets, in the assay text read “gel-filtered human platelets” for “platelet-rich human plasma”
Summary of the method: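 Gel-filtered human platelets (0.5–1 × 10⁸/mL) exposed to antagonist at 3 μM, then challenged with 5 μM SFLLRN for 10 min. Platelets stained with PE-conjugated AC1.2 anti-P-selectin antibody for 20 min at 37 °C, diluted in PBS and measured immediately by flow cytometry.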

[8] = Solubility of the compound in phosphate buffered saline; assay type: physicochemical; conditions: buffer

Structure (SMILES)	inhibition [1] [%]	IC50 [2] [nM]	also measured
CCCC(=O)Nc1cccc(NC(=O)c2cccc(C#N)c2)c1	70	–	–
CCCC(=O)Nc1cccc(NC(=O)c2cccc(C)c2)c1	88	–	–
CCCC(=O)Nc1ccc(NC(=O)c2ccccc2Br)cc1	1	–	–
CCCC(=O)Nc1cccc(NC(=O)c2cc(C)ccc2Br)c1	> 99	480	–
CCCC(=O)Nc1cccc(NC(=O)c2cc(F)ccc2Br)c1	> 99	600	–
O=C(Nc1cc(NC(=O)C2CCCC2)ccn1)c1ccccc1Br	< 1	–	–
CCCC(=O)Nc1cccc(NC(=O)c2cccnc2)c1	< 1	–	–
CC(C)CNC(=O)c1coc(NC(=O)c2ccccc2Br)n1	< 1	–	–
CCCC(=O)Nc1cccc(NC(=O)c2ccccc2F)c1	99	970	–
CCCNC(=O)c1cccc(NC(=O)c2ccccc2Cl)c1	99	1800	–
CC(=O)N1CCCc2ccc(NC(=O)c3ccccc3Br)cc21	10	–	Stability (Plasma [3]): 92%; Stability (Plasma [4]): 71%; PPB (Plasma [5]): 89%
CCCC(=O)Nc1cccc(NC(=O)c2ccc(C(F)(F)F)cc2)c1	30	–	–
CCCC(=O)Nc1cccc(NC(=O)c2ccccc2)c1	64	–	–
CCCC(=O)Nc1ccc(Cl)c(NC(=O)c2ccccc2Br)c1	35	–	–
CCC(C)(C)C(=O)Nc1cccc(NC(=O)c2ccccc2Br)c1	21	–	Stability (Plasma [3]): > 99%; Stability (Plasma [4]): > 99%; PPB (Plasma [6]): 95%
CCCC(=O)Nc1cccc(NC(=O)c2cccc(S(C)(=O)=O)c2)c1	25	–	–
CCCC(=O)Nc1ccc2nc(-c3ccccc3Br)[nH]c2c1	39	–	–
CCCC(=O)Nc1cccc(NC(=O)c2ccccc2OC(F)(F)F)c1	> 99	710	–
CCCC(=O)Nc1cccc(NC(=O)c2ccccc2OC)c1	50	–	–
Cc1ccccc1C(=O)Nc1cccc(NC(=O)Cc2ccc(Cl)cc2)c1	40	–	–
O=C(Nc1cccc(N2CCCCC2=O)c1)c1ccccc1Br	9	–	Stability (Plasma [3]): 94%; Stability (Plasma [4]): 82%; PPB (Plasma [6]): 82%; PPB (Plasma [5]): 72%
CCCC(=O)Nc1cccc(NCc2ccccc2Br)c1	60	–	Stability (Plasma [3]): 73%; Stability (Plasma [4]): 1%
CCCC(=O)Nc1cccc(NC(=O)c2ccc(S(C)(=O)=O)cc2)c1	10	–	–

Structure (SMILES)	inhibition [1] [%]	IC50 [2] [nM]	also measured
CCCC(=O)Nc1cccc(NC(=O)c2ccc(Cl)cc2)c1	80	–	–
CCCC(=O)Nc1cccc(NC(=O)c2cccc(Cl)c2)c1	–	–	inhibition [7]: 80%
O=C(Nc1cccc(NC(=O)C2CCCC2)c1)c1ccccc1Br	91	520	Stability (Plasma [4]): 26%
CCCC(=O)Nc1cccc(NC(=O)c2ccc(F)cc2)c1	85	–	–
CCCC(=O)Nc1cccc(NC(=O)c2ccccc2Cl)c1	> 99	1100	–
CCCCC(=O)Nc1cccc(NC(=O)c2ccccc2Br)c1	< 1	–	–
O=C(Nc1cccc(NC(=O)c2ccccc2Br)c1)c1ccccc1	67	–	–
CC(=O)Nc1cccc(NC(=O)c2ccccc2Cl)c1	35	–	–
CCCC(=O)Nc1cccc(NC(=O)c2ccccc2-c2ccccc2)c1	< 1	–	–
CCCCNc1cccc(NC(=O)c2ccccc2Br)c1	> 99	340	Stability (Plasma [3]): 99%; Stability (Plasma [4]): 97%; PPB (Plasma [6]): 97%; PPB (Plasma [5]): 96%
CCC(=O)Nc1cccc(NC(=O)c2ccccc2Br)c1	–	1680	inhibition [7]: 95%
CCCC(=O)N(C)c1cccc(NC(=O)c2ccccc2Br)c1	8	–	Stability (Plasma [3]): 90%; Stability (Plasma [4]): 85%; PPB (Plasma [6]): 98%; PPB (Plasma [5]): 85%
CCCC(=O)Nc1cccc(NC(=O)c2ccc(OC)cc2)c1	15	–	–
O=C(Nc1cccc(N2CCCS2(=O)=O)c1)c1ccccc1Br	8	–	Stability (Plasma [3]): > 99%; Stability (Plasma [4]): 98%; PPB (Plasma [5]): 76%
CCCC(=O)Nc1cccc(NC(=O)c2ccco2)c1	30	–	–
CCCCS(=O)(=O)Nc1cccc(NC(=O)c2ccccc2Br)c1	31	–	Stability (Plasma [3]): 97%; Stability (Plasma [4]): > 99%
CCS(=O)(=O)N1CCCc2ccc(NC(=O)c3ccccc3Br)cc21	26	–	Stability (Plasma [3]): > 99%; Stability (Plasma [4]): 97%; PPB (Plasma [6]): 98%; PPB (Plasma [5]): 96%
CN(C(=O)c1ccccc1Br)c1cccc(NC(=O)C2CCCC2)c1	< 1	–	Stability (Plasma [3]): 64%; Stability (Plasma [4]): 40%; PPB (Plasma [6]): 95%; PPB (Plasma [5]): 90%
O=C(Nc1ccnc(NC(=O)c2ccccc2Br)c1)c1ccccc1	11	–	–
CCCC(=O)Nc1cccc(NC(=O)c2ccccc2C(=O)N(C)C)c1	48	–	–
CC(C)C(=O)Nc1cccc(NC(=O)c2ccccc2Br)c1	88	1410	Stability (Plasma [4]): 83%
CCCC(=O)Nc1cccc(NC(=O)c2cccc(Cl)c2Cl)c1	99	3120	–
CCS(=O)(=O)Nc1cccc(NC(=O)c2ccccc2Br)c1	27	–	Stability (Plasma [3]): 99%; Stability (Plasma [4]): > 99%; PPB (Plasma [6]): 93%; PPB (Plasma [5]): 69%

Structure (SMILES)	inhibition [1] [%]	IC50 [2] [nM]	also measured
CCCC(=O)Nc1cccc(NC(=O)c2c(C)cccc2C)c1	98	3000	–
CCCC(=O)Nc1cccc(NC(=O)c2cc(Cl)ccc2Br)c1	68	380	–
CCCC(=O)Nc1cccc(NC(=O)c2ccc(C)cc2)c1	25	–	–
CCCC(=O)Nc1cccc(NC(=O)c2cccc(-c3ccccc3)c2)c1	98	2200	–
CCCC(=O)Nc1cccc(NC(=O)c2cccc(Oc3ccccc3)c2)c1	–	–	inhibition [7]: 65%
CCCC(=O)Nc1cccc(NC(=O)c2cccc([N+](=O)[O-])c2)c1	55	–	–
CCOC(=O)Nc1cccc(NC(=O)c2ccccc2Br)c1	98	2640	Stability (Plasma [3]): 85%; Stability (Plasma [4]): 56%; PPB (Plasma [6]): 95%; PPB (Plasma [5]): 87%
CCCC(=O)Nc1cccc(NC(=O)c2ccccc2C)c1	98	770	–
CCCC(=O)Nc1cccc(NC(=O)c2ccc(F)cc2Br)c1	> 99	390	–
CCC(=O)Nc1cccc(NC(=O)c2ccccc2C)c1C	5	–	–
CCCC(=O)Nc1cccc(C(=O)Nc2ccccc2Cl)c1	67	–	–
CCCC(=O)Nc1cccc(NC(=O)c2cccc(NC(C)=O)c2)c1	55	–	–
CCCC(=O)Nc1cccc(NC(=O)c2c(Cl)cccc2Br)c1	> 99	2280	–
CCCC(=O)Nc1ccnc(NC(=O)c2ccccc2Br)c1	< 1	–	–
CCCC(=O)Nc1cccc(NC(=O)c2ccccc2C(F)(F)F)c1	99	1290	–
CCCC(=O)Nc1cccc(NC(=O)c2ccccc2CC)c1	> 99	520	–
CCCC(=O)Nc1cccc(N(C)C(=O)c2ccccc2Br)c1	< 1	–	Stability (Plasma [3]): 19%; Stability (Plasma [4]): < 1%; PPB (Plasma [6]): 89%
CCCC(=O)Nc1cccc(NC(=O)c2cnc3ccccc3c2)c1	10	–	–
Cc1ccccc1C(=O)Nc1cccc(NC(=O)CC(C)C)c1	> 99	1120	Stability (Plasma [3]): > 99%; Stability (Plasma [4]): 69%; PPB (Plasma [6]): 96%; PPB (Plasma [5]): 83%
CCCC(=O)Nc1cccc(NC(=O)c2ccccc2S(C)(=O)=O)c1	21	–	–
CCCNC(=O)c1coc(NC(=O)c2ccccc2Br)n1	< 1	–	–
CC(C)CC(=O)Nc1cccc(NC(=O)c2ccccc2Br)c1	> 99	290	Stability (Plasma [3]): 90%; Stability (Plasma [4]): 65%; solubility [8]: 20 µM (≈ 7.51 µg/mL); PPB (Plasma [6]): 93%; PPB (Plasma [5]): 87%
